Screening results from PubChem BioAssay.
Rows were chosen to be rich in hits. Some 4.9% of all compounds tested hit in one or more screens of this group.
HSF-1 act – increases HSF-1 driven luciferase reporter signal; 300,000 compounds, 1.7% hits; AID 504408; NIH3T3-HGL HSF-1 luciferase reporter, MG132, 8 h; 100% = twice DMSO control signal; activation, % at 9 µM;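 active = mean replicate activation of at least 50% with a set share of replicates each reaching 50%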;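 also: 0% = median of the neutral control wells and 100% = twice that signal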
PHOSPHO1 block – blocks human PHOSPHO1 phosphatase activity; Q8TCT1; recombinant PHOSPHO1, absorbance phosphatase assay; inhibition, % at 13.3 µM; 290,000 compounds, 1.1% hits; AID 1565; in the data active = inhibition above about 60%
Lipid droplet – hepatic lipid droplet formation modulation; AML12 mouse hepatocytes, oleate lipid droplets, BODIPY imaging; inhibition, % at 6.5 µM; 240,000 compounds, 0.4% hits;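 active = lipid droplet intensity inhibited by at least 50%, with more than 500 cells counted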
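Material – mouse AML12 hepatocyte cell line, fixed after treatment · Compound dosing – one dose, 6.5 µM compound · Times – compound with oleate, overnight · Measured by – Image-based BODIPY and DAPI two-channel analysis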
CHT block – inhibits the human high affinity choline transporter; 310,000 compounds, 0.86% hits; AID 488975; Q9GZV3; CHT-expressing cells, membrane potential dye, choline response; stronger effect = lower value; B-score at 10 µM;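 active = B-score over 3 SD under the library average, and starting fluorescence ratio not unusually high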;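 also: choline stimulus applied at its EC90 after an EC20 pre-addition; B-score computed on integrated fluorescence ratio after choline addition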
Target sequence (Q9GZV3 whole entry, looked up): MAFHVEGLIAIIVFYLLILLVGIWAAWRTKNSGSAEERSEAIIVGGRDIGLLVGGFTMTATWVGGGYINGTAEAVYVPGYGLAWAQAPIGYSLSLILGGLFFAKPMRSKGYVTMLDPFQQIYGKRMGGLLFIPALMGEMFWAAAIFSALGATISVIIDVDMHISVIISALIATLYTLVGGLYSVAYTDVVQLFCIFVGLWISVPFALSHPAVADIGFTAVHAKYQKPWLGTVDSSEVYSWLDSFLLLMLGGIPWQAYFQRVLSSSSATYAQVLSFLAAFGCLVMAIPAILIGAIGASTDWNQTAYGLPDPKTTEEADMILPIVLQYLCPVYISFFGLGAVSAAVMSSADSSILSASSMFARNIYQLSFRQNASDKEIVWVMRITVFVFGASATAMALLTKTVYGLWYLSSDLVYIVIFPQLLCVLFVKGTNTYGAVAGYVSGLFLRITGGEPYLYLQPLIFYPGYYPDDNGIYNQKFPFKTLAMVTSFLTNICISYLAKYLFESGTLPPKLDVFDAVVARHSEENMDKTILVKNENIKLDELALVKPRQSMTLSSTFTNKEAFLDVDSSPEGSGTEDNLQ
HSF1 inh – HSF1 inhibition; NIH3T3-HGL HSE-luciferase, MG132-induced, luminescence 8 h; stronger effect = lower value; 300,000 compounds, 0.77% hits; activity change, negative = inhibition, % at 7.5 µM (by protocol); AID 2098;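 active = more than half of replicate wells show activity change below -50%, luminescence cut by over half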;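 also: luciferase reports HSF-1 transcriptional activity via heat shock element; 0% = median of DMSO wells and -100% = zero luminescence signal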
CHT PAM – human CHT allosteric activation. Q9GZV3. CHT-expressing cells, membrane potential dye, choline EC20; stronger effect = higher value; LV-AA mutant CHT in HEK293 cells. B-score at 10 µM. 310,000 compounds, 0.49% hits. AID 488977;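 active = initial fluorescence not abnormally high and integrated response B-score, plate-corrected, over 3 SD above library mean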
Lipid drop inh – confirmation of inhibitors of hepatic lipid droplet formation; shares compounds with Lipid droplet; AML12 mouse hepatocytes, BODIPY lipid droplet imaging; droplets induced with 100 µM oleic acid; inhibition, % at 5.2 µM; 870 compounds, 65% hits; AID 463183;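 active = inhibition of lipid droplet metric at least 50%, with more than 300 cells in each of four replicates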;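 also: plate controls were DMSO with oleic acid for no effect and 5 µM Triacsin-C for full effect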
AML12 tox img – AML12 hepatocyte cytotoxicity (counter-screen) | shares compounds with Lipid droplet | 870 compounds, 3% hits | AML12 mouse hepatocytes, DAPI nuclear morphology cytotoxicity imaging; stronger effect = higher value; cells fed 100 µM oleate overnight | z-score at 5 µM; in the data active = z-score above about 6.3;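 also: compound exposure lasted overnight at 37 °C before fixation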
AML12 tox conf – confirmation of cytotoxicity in AML12 mouse hepatocytes | shares compounds with Lipid droplet | AML12 mouse hepatocyte viability, ATP luminescence; cells loaded with 100 µM oleic acid | cytotoxicity, % at 50 µM | 530 tested, under 10 active | AID 463219;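 active = cytotoxicity above 50% in each of four replicates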;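 also: compound exposure lasted overnight at 37 °C before the ATP read; 0% = DMSO-treated cells and 100% = wells with no cells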
CHT block conf – confirmation of human choline transporter CHT inhibitors; shares compounds with CHT block; CHT-expressing cells, choline membrane potential dye; LV-to-AA substituted CHT, HEK293 cells; CHT activity remaining % of control (stronger effect = lower value), % at 10 µM; 2,400 compounds, 70% hits;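 active = choline transporter activity left, mean of duplicates at 10 µM, below buffer-only control mean minus 3 SD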;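 also: depolarization triggered by choline at its EC90 following an EC20 pre-addition; 0% = hemicholinium-3 full block and 100% = buffer-only control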
HEK293 CHT ctr – activity in parental HEK293 cells lacking CHT; shares compounds with CHT block; AID 493222; 2,400 compounds, 4% hits; membrane potential dye, choline response; active = decrease or increase beyond buffer ±3SD; membrane potential ratio readout (active if shifted either direction beyond buffer ±3SD; no single direction) at 10 µM;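 also: parental cells lack the transporter so any hit is non-specific; ratio is peak minus trough fluorescence over baseline after EC90 choline challenge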
CHT act confirm – human CHT activation, confirmatory screen; shares compounds with CHT PAM; CHT-expressing cells, membrane potential dye fluorescence (FDSS); % of choline EC20–EC90 response window; HEK293 expressing CHT LV-AA mutant; choline added at its EC20; activation, % at 10 µM; 2,500 compounds, 91% hits; AID 504833;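 active = primary screen active, with duplicate mean activation above negative control mean plus 3 SD, cut at about 11% in these data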
HEK293 MP dye – CHT activator counter-screen hit in parental HEK293 cells; ratio readout change at 10 µM, hits read low; shares compounds with CHT PAM; membrane potential dye fluorescence (FDSS); measured after EC20 choline addition; 2,500 compounds, 62% hits;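 active = duplicate-averaged ratio beyond 3 SD from buffer wells, up or down, though filed actives are nearly all decreases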
An asterisk follows results filed as active; i = inactive; ? = inconclusive; / = not tested or not shown.

SMILES | HSF-1 act | PHOSPHO1 block | Lipid droplet | CHT block | HSF1 inh | CHT PAM | CHT block conf | HEK293 CHT ctr | others
COc1cc2nc(N3CCN(C(=O)C4COc5ccccc5O4)CC3)nc(N)c2cc1OC (configuration not stated) | -17 | -11 | 1 | i | 2 | i | / | /
O=[N+]([O-])c1cnc2nc(-c3ccncc3)nn2c1O | -10 | 12 | 11 | i | -8 | i | / | / | CHT act confirm=44*;HEK293 MP dye=-45*
C=CCc1ccccc1OCCNCc1ccccc1 | 11 | -3 | 12 | i | 7 | i | / | /
COc1cc2c(cc1OC)/C(=C/C(=O)c1ccccc1F)NCC2 | 18 | 32 | -3 | -5.3* | 12 | i | 52%* | i
COc1ccnc(Oc2ccc3ccccc3c2)c1C#N | -5 | 47 | / | i | -3 | i | / | /
C=CCOC(=O)C1=C[C@@H](c2csc3ccccc23)C[C@@H](OCCCCO)O1 | 6 | / | / | i | 3 | i | / | / | CHT act confirm=20*;HEK293 MP dye=i
CCCc1nc2ccccc2c(C(=O)OC(C)C(=O)NCc2ccc3c(c2)OCO3)c1CC (configuration not stated) | 32 | 23 | 84* | i | 6 | 7.7* | / | / | Lipid drop inh=103*;AML12 tox img=-0.11;AML12 tox conf=-6;CHT act confirm=36*;HEK293 MP dye=i
C=Cn1cc[n+](CC(=O)C(C)(C)C)c1 | 25 | -4 | -11 | i | 0 | i | / | /
COc1cc2c(cc1OC)-c1cc(NC3CCCCCCC3)nc(=O)n1CC2 | 0 | -3 | / | -7.6* | -5 | i | 27%* | i
CCn1c(-c2cc(-c3ccccc3OC)nc3ccccc23)n[nH]c1=S | -2 | 13 | -29 | i | 3 | i | / | /
COc1ccc(C(=O)OCC(=O)NC(C)CCc2ccccc2)c(OC)c1 (configuration not stated) | 11 | 20 | 75* | -5.7* | -4 | i | i | i | Lipid drop inh=67;AML12 tox img=0.65;AML12 tox conf=7
CCCCCn1c(SCCN2CCOCC2)nc2c1c(=O)[nH]c(=O)n2C | 29 | 69* | / | i | 8 | i | / | / | CHT act confirm=39*;HEK293 MP dye=-37*
O=S1(=O)OCCC(c2ccccc2)N1Cc1ccccc1 (configuration not stated) | -4 | -24 | -13 | i | 3 | i | / | /
C=CCSc1nnc(-c2ccncc2)n1-c1ccc(OCC)cc1 | 11 | -10 | 2 | -5.5* | -4 | i | 59%* | -8.4*
CSc1ncc(Cl)c(C(=O)Nc2cccc(C)c2)n1 | / | -1 | -12 | i | / | i | / | /
Cc1ccccc1NC1=C/C(=N\S(=O)(=O)c2ccc(C(=O)O)cc2)c2ccccc2C1=O | -1 | 39 | -16 | i | -9 | i | / | /
CCC[C@H]1COCCS(=O)(=O)N1Cc1ccccc1F | -12 | -13 | -13 | i | -1 | i | / | / | CHT act confirm=3;HEK293 MP dye=i
CCc1ccc(N=c2c([N+](=O)[O-])nn(-c3ccc4c(c3)OCCO4)n2O)cc1 | -12 | -4 | 26 | -6.3* | -3 | i | 69%* | i
O=C1CCC(c2ccc(-n3ccnc3)cc2)=NN1 | -50 | / | / | i | -35 | 7.3* | / | / | CHT act confirm=23*;HEK293 MP dye=-28*
CCOc1ccccc1NC(=O)Nc1ccc2c(c1)OCO2 | 16 | 53 | -1 | i | 5 | i | / | /
COC(=O)N(NC(=O)C(O)(CCC(C)C)CCC(C)C)c1ccccc1 | -9 | -11 | -7 | i | 4 | i | i | i
CC(/C=N/NC(=O)c1cc(-c2ccncc2)nc2ccccc12)=C\c1ccco1 | 22 | -13 | ? | -7.5* | 3 | i | 40%* | i
CC12Cc3ccc4ccccc4c3C=C1C[N+](C)(C)C2 (configuration not stated) | -11 | 6 | 15 | i | -5 | i | / | /
NNC(=O)c1ccc(COCC(F)(F)F)cc1 | -18 | 19 | 4 | i | 1 | i | / | / | CHT act confirm=-6;HEK293 MP dye=i
O=C(Nc1cc(C(F)(F)F)ccc1N1CCOCC1)c1ccc[n+]([O-])c1 | 40 | 6 | 9 | i | -4 | i | / | /
SMILES | HSF-1 act | PHOSPHO1 block | Lipid droplet | CHT block | HSF1 inh | CHT PAM | CHT block conf | HEK293 CHT ctr | others
O=C1c2ccccc2C(=O)c2c(Nc3ccc(CCO)cc3)ccc(O)c21 | -17 | 33 | 113* | -7.4* | -8 | i | 67%* | i | Lipid drop inh=115*;AML12 tox img=0.44
COc1cc(/C=C2\SC(=Nc3ccccc3OC)NC2=O)ccc1O | -15 | 9 | 4 | -5.4* | -3 | i | i | i
CCn1ncc(Br)c1C(=O)NC(C)c1ccccc1 (configuration not stated) | 5 | -8 | -5 | -5.8* | 1 | i | i | i
CC(=O)N1Cc2cc(N)ccc2Oc2ccccc21 | 14 | -16 | 6 | i | -4 | i | / | /
CCn1c(SCc2nc(-c3ccccc3)no2)nnc1-c1cccs1 | 30 | 13 | -2 | -5.5* | 19 | i | 47%* | i
O=c1oc2ccccc2c(N2CCC(c3ccccc3)CC2)c1[N+](=O)[O-] | -6 | -10 | -8 | i | -4 | i | / | / | CHT act confirm=5;HEK293 MP dye=i
